Format in all cases: functional
The test system of test [1] is Staphylococcus aureus. The test is described as follows: Antibacterial activity against Staphylococcus aureus ATCC 35556 assessed as induction of biofilm eradication after 24 hrs by CLSI method. The gist of the method:
(§1)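 Pin-lid biofilms were grown 24 h at 35°C in TSB with 1% glucose and 2% NaCl (7 log10 CFU/ml start), rinsed in PBS, and exposed 24 h at 35°C to serial antibiotic dilutions. Pin bacteria were dispersed by sonication and vortexing. Counts were plated in duplicate on TSA (detection limit 2.4 CFU/ml) or read as turbidity at 570 nm. Quadruplicate.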

The subject of test [2] is Staphylococcus epidermidis. The test is described as follows: Antibacterial activity against slime-negative Staphylococcus epidermidis M7 assessed as induction of biofilm eradication after 24 hrs by CLSI method. In a few lines:
as §1

Test [3] has as its system Staphylococcus aureus. Nature of the test: Antibacterial activity against methicillin-susceptible Staphylococcus aureus L2 after 24 hrs by CLSI method. The following applies: L2, 24 h. In a few lines: (§2)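 Conventional MIC determined in duplicate following CLSI dilution guidelines, with cultures incubated at 35°C.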
Test [4] relates to Staphylococcus aureus. The test is described as follows: Antibacterial activity against Staphylococcus aureus ATCC 35556 after 24 hrs by CLSI method. The following applies: ATCC 35556, 24 h. The gist of the method: as §2
The test system of test [5] is Staphylococcus aureus. Nature of the test: Antibacterial activity against methicillin-resistant Staphylococcus aureus L32 assessed as induction of biofilm eradication after 24 hrs by CLSI method. The gist of the method:
as §1

In test [6] the test system is Staphylococcus aureus. Nature of the test: Antibacterial activity against methicillin-resistant Staphylococcus aureus L83 assessed as inhibition of biofilm formation after 24 hrs by CLSI method. The gist of the method:
(§3)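 Modified Calgary pin-lid device. Inoculum of 7 log10 CFU/ml was prepared by direct colony suspension from 24-h TSA growth. Biofilm grew on pins for 24 h at 35°C on a rocking table in TSB with 1% glucose and 2% NaCl. Pins were rinsed three times in PBS and exposed 24 h at 35°C to serial antibiotic dilutions. MBIC is the last well without visible growth. Quadruplicate.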

Test [7] has as its system Staphylococcus epidermidis. The test is described as follows: Antibacterial activity against slime-negative Staphylococcus epidermidis M7 assessed as inhibition of biofilm formation after 24 hrs by CLSI method. The gist of the method: as §3
For test [8], the system named is Staphylococcus epidermidis. Nature of the test: Antibacterial activity against Staphylococcus epidermidis RP62A assessed as induction of biofilm eradication after 24 hrs by CLSI method. In a few lines:
as §1

The subject of test [9] is Staphylococcus aureus. The test is described as follows: Antibacterial activity against methicillin-susceptible Staphylococcus aureus L2 assessed as inhibition of biofilm formation after 24 hrs by CLSI method. In a few lines: as §3
Test [10] deals with Enterococcus faecalis. Nature of the test: Antibacterial activity against Enterococcus faecalis ATCC 29212 after 24 hrs by CLSI method. The following applies: ATCC 29212, 24 h. In a few lines:
as §2

Test [11] concerns Staphylococcus aureus. Nature of the test: Antibacterial activity against Staphylococcus aureus ATCC 35556 assessed as inhibition of biofilm formation after 24 hrs by CLSI method. The gist of the method:
as §3

Test [12] deals with Enterococcus faecalis. Nature of the test: Antibacterial activity against Enterococcus faecalis ATCC 29212 assessed as induction of biofilm eradication after 24 hrs by CLSI method. The gist of the method: as §1
The test system of test [13] is Staphylococcus aureus. The test is described as follows: Antibacterial activity against methicillin-resistant Staphylococcus aureus L32 after 24 hrs by CLSI method. The following applies: L32, 24 h. The gist of the method: as §2
Test [14] deals with Staphylococcus aureus. Nature of the test: Antibacterial activity against methicillin-resistant Staphylococcus aureus L32 assessed as inhibition of biofilm formation after 24 hrs by CLSI method. The gist of the method:
as §3

Test [15] concerns Staphylococcus aureus. The test is described as follows: Antibacterial activity against methicillin-susceptible Staphylococcus aureus L2 assessed as induction of biofilm eradication after 24 hrs by CLSI method. In a few lines: as §1
The subject of test [16] is Staphylococcus epidermidis. Nature of the test: Antibacterial activity against Staphylococcus epidermidis RP62A after 24 hrs by CLSI method.
Test [17] concerns Staphylococcus epidermidis. The test is described as follows: Antibacterial activity against Staphylococcus epidermidis RP62A assessed as inhibition of biofilm formation after 24 hrs by CLSI method. In a few lines: as §3
Test [18] concerns Enterococcus faecalis. The test is described as follows: Antibacterial activity against Enterococcus faecalis ATCC 29212 assessed as inhibition of biofilm formation after 24 hrs by CLSI method. The gist of the method:
as §3

The test system of test [19] is Staphylococcus aureus. The test is described as follows: Antibacterial activity against methicillin-resistant Staphylococcus aureus L83 assessed as induction of biofilm eradication after 24 hrs by CLSI method. The gist of the method:
as §1

For test [20], the system named is Staphylococcus aureus. Nature of the test: Antibacterial activity against methicillin-resistant Staphylococcus aureus L83 after 24 hrs by CLSI method. The following applies: L83, 24 h. In a few lines: as §2
Test [21] has as its system Staphylococcus aureus. The test is described as follows: Antibacterial activity against methicillin-resistant Staphylococcus aureus by broth microdilution method. In general terms: Dilution methods test growth across graded concentrations, often in twofold steps.
For test [22], the system named is Staphylococcus epidermidis. The test is described as follows: Antibacterial activity against slime-negative Staphylococcus epidermidis M7 after 24 hrs by CLSI method. The following applies: M7, 24 h.

Two compounds from ChEMBL document CHEMBL1649538 (2009) can be followed below.

In brackets after ≈: the same amount, converted by molar mass.

With `CN[C@H](CC(C)C)C(=O)N[C@H]1C(=O)N[C@@H](CC(N)=O)C(=O)N[C@H]2C(=O)N[C@H]3C(=O)N[C@H](C(=O)N[C@H](C(=O)O)c4cc(O)cc(O)c4-c4cc3ccc4O)[C@H](O)c3ccc(c(Cl)c3)Oc3cc2cc(c3O[C@@H]2O[C@H](CO)[C@@H](O)[C@H](O)[C@H]2O[C@H]2C[C@](C)(N)[C@H](O)[C@H](C)O2)Oc2ccc(cc2Cl)[C@H]1O` [VANCOMYCIN], the MBEC in the test with Staphylococcus aureus [1] was over 256 µg/mL; in test [2], 2 µg/mL; in the test with Staphylococcus aureus [5], over 256 µg/mL; in [8], 4 µg/mL; in the test on Enterococcus faecalis [12] it was over 256 µg/mL; in the test with Staphylococcus aureus [15], over 256 µg/mL. Besides, the MBEC in the test with Staphylococcus aureus [19] is over 256 µg/mL. In addition, the MBC (usually the lowest tested concentration that kills the bacteria rather than only halting them) against Staphylococcus aureus [3] worked out at 2 µg/mL (≈ 1.38 µM); in the test on Staphylococcus aureus [4], 2 µg/mL (≈ 1.38 µM); against Enterococcus faecalis [10], 16 µg/mL (≈ 11 µM); with Staphylococcus aureus [13], 2 µg/mL (≈ 1.38 µM); in test [16] it was 2 µg/mL (≈ 1.38 µM); with Staphylococcus aureus [20], 2 µg/mL (≈ 1.38 µM). Also, the MBIC with Staphylococcus aureus [6] stood at 4 µg/mL; in test [7], 8 µg/mL; in the test on Staphylococcus aureus [9] it was 16 µg/mL; in the test on Staphylococcus aureus [11] it was 16 µg/mL; in the test with Staphylococcus aureus [14], 8 µg/mL; in test [17], 4 µg/mL. In the test with Enterococcus faecalis [18], the MBIC was determined as 16 µg/mL. In addition, in the test on Enterococcus faecalis [10], the MIC (in general, the lowest concentration that inhibits growth of the organism) was found to be 2 µg/mL (≈ 1.38 µM).

With `CCCCCCCCCCNCCN[C@@]1(C)C[C@H](O[C@H]2[C@H](Oc3c4cc5cc3Oc3ccc(cc3Cl)[C@@H](O)[C@@H](NC(=O)[C@@H](CC(C)C)NC)C(=O)N[C@@H](CC(N)=O)C(=O)N[C@H]5C(=O)N[C@H]3C(=O)N[C@H](C(=O)N[C@H](C(=O)O)c5cc(O)c(CNCP(=O)(O)O)c(O)c5-c5cc3ccc5O)[C@H](O)c3ccc(c(Cl)c3)O4)O[C@H](CO)[C@@H](O)[C@@H]2O)O[C@@H](C)[C@H]1O` [TELAVANCIN], the MBEC was 0.125 µg/mL in the test with Staphylococcus aureus [1]; 0.5 µg/mL in test [2]; 2 µg/mL in the test on Staphylococcus aureus [5]; 1 µg/mL in test [8]; 1 µg/mL in the test on Enterococcus faecalis [12]; 1 µg/mL in the test on Staphylococcus aureus [15]. In addition, the minimum bactericidal concentration (MBC) in the test on Staphylococcus aureus [3] was found to be 0.125 µg/mL (≈ 0.0712 µM); with Staphylococcus aureus [4] it was 0.25 µg/mL (≈ 0.142 µM); in test [22], 0.125 µg/mL (≈ 0.0712 µM); against Enterococcus faecalis [10] it was 1 µg/mL (≈ 0.57 µM); in the test with Staphylococcus aureus [13] it was 0.125 µg/mL (≈ 0.0712 µM); in [16], 0.125 µg/mL (≈ 0.0712 µM). The same compound had an MBC in the test with Staphylococcus aureus [20] of 0.125 µg/mL (≈ 0.0712 µM). In addition, the minimum inhibitory concentration (MIC) against Staphylococcus aureus [3] worked out at 0.06 µg/mL (≈ 0.0342 µM); in the test with Staphylococcus aureus [4], 0.06 µg/mL (≈ 0.0342 µM); against Staphylococcus aureus [21], 0.06 µg/mL (≈ 0.0342 µM); in [22], 0.125 µg/mL (≈ 0.0712 µM); in the test on Enterococcus faecalis [10], 0.25 µg/mL (≈ 0.142 µM); in the test with Staphylococcus aureus [13], 0.03 µg/mL (≈ 0.0171 µM). Further, the minimal inhibitory concentration (MIC) was determined as 0.125 µg/mL (≈ 0.0712 µM) in [16] and 0.06 µg/mL (≈ 0.0342 µM) against Staphylococcus aureus [20]. The MBIC in [7] turned out to be 0.5 µg/mL; with Staphylococcus aureus [9], 1 µg/mL; in the test with Staphylococcus aureus [11], 0.25 µg/mL; in [17] it was 0.5 µg/mL; with Enterococcus faecalis [18] it was 1 µg/mL.
